Screening results as filed in PubChem.
Only some compounds are listed: those with a hit (about 2.6% of all), similar ones and a draw of the others.
UCH37 DUB inh: inhibitors of human UCH37 deubiquitinase, primary screen, biochemical, Ub-AMC cleavage, fluorescence; AID 588478, 2011; purified proteasome/UCH37; 330,000 compounds, 0.33% hits; inhibition, % (test concentration not listed);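 active = mean inhibition over replicate wells above about 20%, limit read from the data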;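 note: 0% = compound-free wells with enzyme and 100% = wells lacking proteasome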
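Signal – fluorescence, ex 355 nm, em 460 nm · System – Proteasome-bound UCH37 · Input – 0.15 nM proteasome as dispensed · Timing – 30 min preincubation with enzyme, 25 min cleavage at room temperature · Read-out basis – percent inhibition of cleavage signal versus uninhibited and no-proteasome wells · Medium – Tris-HCl pH 7.4 with ATP-MgCl2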
SENP7 block: SENP7 protease inhibitors, primary screen, biochemical, luminescence, uHTS; Sentrin-specific protease 7 (Homo sapiens), Q9BQF6; recombinant SENP7, Z-RLRGG-aminoluciferin luminescence, 40 min; inhibition, % at 5 µM; 330,000 compounds, 1.5% hits;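 active = inhibition above about 50% at the single test dose, limit read from the data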;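 note: plate controls were DMSO with enzyme for no effect and no enzyme buffer wells for full effect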
Target sequence (Q9BQF6 706-1050 limits assumed): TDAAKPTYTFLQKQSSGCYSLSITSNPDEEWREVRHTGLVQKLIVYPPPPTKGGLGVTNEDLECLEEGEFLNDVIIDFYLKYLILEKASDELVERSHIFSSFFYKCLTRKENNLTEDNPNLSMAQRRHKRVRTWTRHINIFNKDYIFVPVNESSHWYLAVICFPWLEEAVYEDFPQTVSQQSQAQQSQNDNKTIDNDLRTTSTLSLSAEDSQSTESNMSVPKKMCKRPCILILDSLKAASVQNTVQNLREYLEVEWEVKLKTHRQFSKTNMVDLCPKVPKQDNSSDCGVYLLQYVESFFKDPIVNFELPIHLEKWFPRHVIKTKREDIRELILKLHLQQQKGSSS
SENP8 block-1: human SENP8 protease inhibitors, primary screen, biochemical, fluorescence, Nedd8 protein substrate, uHTS; Sentrin-specific protease 8 (Homo sapiens), Q96LD8; recombinant SENP8; inhibition, % at 20 µM; 360,000 compounds, 0.64% hits; in the data active = inhibition mostly above about 40%, no sharp cut-off; inactive = mostly below about 27%
SENP8 block-2: SENP8 protease inhibitors, primary screen, biochemical, luminescence; purified SENP8, Z-RLRGG-aminoluciferin cleavage; inhibition, % at 10 µM; 330,000 compounds, 1.2% hits; Sentrin-specific protease 8 (Homo sapiens), Q96LD8; in the data active = inhibition above about 50%
SENP6 inh: SENP6 protease inhibitors, primary screen, biochemical, luminescence, uHTS; inhibition, % at 10 µM; Sentrin-specific protease 6 (Homo sapiens), Q9GZR1; Recombinant SENP6 catalytic domain, aminoluciferin luminescence; 330,000 compounds, 1.8% hits;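 active = inhibition above about 50% at the single tested dose, limit read from the data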;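 note: plate controls were DMSO wells with enzyme for no effect and DMSO wells lacking enzyme for full effect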
SENP1 FRET inh: human SENP1 catalytic domain inhibitors, primary screen, biochemical, FRET, uHTS; AID 624204, 2012; recombinant SENP1 catalytic domain, CyPet-SUMO1-YPet FRET cleavage; Sentrin-specific protease 1 (Homo sapiens), Q9P0U3; inhibition, % at 10 µM; 360,000 compounds, 0.21% hits;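 active = inhibition at least 30% at 10 µM, raw YFP signal under a set limit, fluorescence ratio 0.5 to 1.5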;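 note: 0% = enzyme with DMSO and 100% = no enzyme wells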
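Test system: human SENP1 catalytic domain; medium: Tris pH 8 buffer plus EDTA, NaCl, BME, BSA, NP40, catalase; incubation: 50 min reaction at room temperature; technique: FRET, CFP and YFP emission; controls: no-enzyme low control and enzyme-plus-DMSO high control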
SENP8 conf: SENP8 protease inhibitors, retest, confirmation, biochemical, luminescence, single concentration. shares compounds with SENP7 block. Recombinant SENP8, Z-RLRGG-aminoluciferin luminescence, 60 min. inhibition, % at 12.5 µM. 6,200 compounds, 40% hits;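 active = mean inhibition across replicates above about 50%, limit read from the data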
SENP6 conf: SENP6 protease inhibitors, confirmation, biochemical, luminescence, single concentration; shares compounds with SENP7 block; recombinant SENP6, Z-RLRGG-aminoluciferin luminescence; inhibition, % at 12.5 µM; 6,200 compounds, 58% hits; AID 488915, 2010
SENP7 conf: SENP7 protease inhibitors, retest, confirmation, biochemical, luminescence, single concentration | shares compounds with SENP7 block | recombinant SENP7, Z-RLRGG-aminoluciferin luminescence, 40 min | inhibition, % at 12.5 µM | 6,200 compounds, 69% hits
Casp3 SENP sel: caspase-3 protease inhibitors, confirmation, selectivity assay for SENP inhibitor project, biochemical, single concentration; shares compounds with SENP7 block; purified caspase-3, Z-DEVD-aminoluciferin luminescence, 60 min; inhibition, % at 12.5 µM; 6,200 compounds, 60% hits; AID 488918, 2010;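 active = mean inhibition above about 50%, limit read from the data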;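 note: plate controls were enzyme with DMSO for no effect and wells without caspase-3 for full effect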
Target sequence (P42574 28-227 limits assumed): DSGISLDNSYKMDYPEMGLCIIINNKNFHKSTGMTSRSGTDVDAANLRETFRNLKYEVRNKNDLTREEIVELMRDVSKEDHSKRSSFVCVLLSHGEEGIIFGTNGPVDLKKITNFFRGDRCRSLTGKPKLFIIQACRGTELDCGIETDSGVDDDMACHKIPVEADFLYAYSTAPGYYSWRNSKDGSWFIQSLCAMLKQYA
Luc interf: interferes with luciferase luminescence in SENP counter-screen; shares compounds with SENP7 block; Pre-incubated SENP8/Z-RLRGG-aminoluciferin, luciferase luminescence interference; inhibition, % at 12.5 µM; 6,200 compounds, 39% hits; AID 488919;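 active = mean inhibition above about 50% when retested at one dose, limit read from the data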;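 note: plate controls were DMSO wells with completed reaction for no effect and substrate without enzyme for full effect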
Starred values were filed as active, the others as inactive; . = not tested or not shown.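 Rule for the calls, unless noted: active = mean inhibition above about 50% in the one-dose retest (limit read from the data); inactive = the rest.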

SMILES	UCH37 DUB inh	SENP7 block	SENP8 block-1	SENP8 block-2	SENP6 inh	SENP1 FRET inh	SENP8 conf	SENP6 conf	SENP7 conf	Casp3 SENP sel	Luc interf
O=C(/C=C\Nc1ccc2c(c1)OCO2)c1cccs1	1	-4	-2	94*	-14	-24	-7	100*	104*	98*	35
O=C(NC1=NCCS1)c1ccc(OCC2CCCO2)cc1 (stereo not drawn)	-1	5	0	0	-5	0	.	.	.	.	.
Cc1ccc(COc2ccc(/C=N/O)cc2)cc1	.	57*	2	45	70*	1	71*	70*	86*	48	47
N#C/C(=C\c1ccc(-c2nc3ccccc3s2)o1)C(N)=O	-6	49	-348	16	31	-34	.	.	.	.	.
CC1CCCC(=NNc2ccc(Cl)c(C(=O)O)c2)C1 (stereo not drawn)	2	.	.	.	.	.	.	.	.	.	.
Nc1c(-c2cccs2)cnc2c(-c3ccc(F)cc3)cnn12	-58	69*	-284	28	50*	-2	8	34	48	42	9
COc1ncccc1-c1nnn(-c2ccccc2)n1	2	87*	11	81*	84*	2	85*	88*	98*	91*	84*
Cc1ccc(OCc2nc3ccccc3[nH]2)cc1	3	68*	4	61*	45	1	52*	53*	78*	70*	61*
COc1ccc(NC(=O)c2ccc3c(c2)OCO3)cc1	0	60*	13	62*	68*	-1	63*	61*	87*	88*	72*
Cc1ccc(N2CCN(c3ccc(NCc4nc5ccccc5n4C)cc3)CC2)cc1	.	-1	-191	-14	-4	-3	.	.	.	.	.
COc1ccccc1N1CCN(C(=O)C(=O)NN=Cc2ccccc2F)CC1	1	.	.	.	.	.	.	.	.	.	.
COc1ccc(C(C)=NOC/C(O)=C(\C#N)c2nc3ccccc3[nH]2)cc1	-6	.	.	.	.	.	.	.	.	.	.
Cc1ccc(NCc2nc3ccccc3n2C)c(C)c1	2	79*	12	71*	76*	1	83*	83*	95*	88*	85*
Fc1ccc(-c2nnn3c2nc(NCc2ccccc2)c2ccccc23)cc1	-241	-2	-445	-9	-2	-43	.	.	.	.	.
CN(C)c1ccc(C=Nc2cnn(C)c2C(N)=O)cc1	3	77*	-49	68*	73*	-63	10	45	78*	62*	24
CSC1=N/C(=C\c2ccc(F)cc2)C(=O)S1	1	4	-8	-9	-26	1	.	.	.	.	.
O=C(O)c1cccc(NC(=O)c2ccc3c(c2)C(=O)N(CC2CCCO2)C3=O)c1 (stereo not drawn)	2	71*	26	50*	83*	3	87*	85*	99*	74*	78*
CS(=O)(=O)c1ccc2nc(NC(=O)Nc3ccccc3F)sc2c1	0	72*	-7	6	33	0	-7	-2	1	5	-3
O=c1c2sc(-c3ccccc3)cc2nc2n1CCC2	3	91*	10	81*	93*	1	89*	89*	99*	95*	90*
O=[N+]([O-])c1cc(N=Nc2ccc3ccccc3c2)ccc1O	4	.	36	.	.	6	.	.	.	.	.
Cc1csc(NC(=O)c2cccs2)n1	3	31	3	3	17	0	.	.	.	.	.
O=C(OCC1COc2ccccc2O1)c1c(F)cccc1F (stereo not drawn)	3	83*	10	-7	-2	4	2	2	1	0	10
O=C(NC(=O)c1ccccc1)Nc1ccc(Cl)cn1	-2	72*	-2	0	27	1	-2	4	15	36	1
Brc1ccc(/C=N/Nc2nc3ccccc3o2)cc1	.	55*	-33	9	23	2	22	18	32	26	41
COc1ccc2oc3ccc(OC)cc3c(=O)c2c1	-126	89*	-270	62*	31	-97	20	53*	70*	46	17
SMILES	UCH37 DUB inh	SENP7 block	SENP8 block-1	SENP8 block-2	SENP6 inh	SENP1 FRET inh	SENP8 conf	SENP6 conf	SENP7 conf	Casp3 SENP sel	Luc interf
COc1ccc(NC(=O)c2ccc(C)cc2)cc1	0	41	30	27	63*	0	35	31	71*	68*	14
O=C(NCCN1CCN(c2ccccc2)CC1)c1cccn2c(=O)c3ccccc3nc12	-30	-1	-232	0	-3	-28	.	.	.	.	.
CCC(C)NC(=O)c1ccc2c(Cl)c3c(nc2c1)CCC3 (stereo not drawn)	6	28	13	6	34	-1	.	.	.	.	.
Cc1nc(Cl)cc(N/N=C/c2ccc(O)cc2)n1	.	91*	2	89*	87*	0	90*	90*	99*	90*	87*
Cc1ccc(-c2cc3c(nn2)-c2ccccc2C3=O)cc1	7	99*	49*	96*	96*	2	85*	95*	99*	89*	8
NC(=NOC(=O)c1cccc2ccccc12)c1cccc([N+](=O)[O-])c1	1	.	.	.	.	.	.	.	.	.	.
Cc1cc(C(=O)Nc2ccc(Br)cc2)cs1	4	60*	6	5	41	3	2	22	28	42	3
